Source: ChEMBL document CHEMBL1132156, “Synthesis and structure-activity relationships of potential anticancer agents: alkylcarbamates of 3-(9-acridinylamino)-5-hydroxymethylaniline” (J Med Chem, 1999)

How the values were obtained:
Mus musculus [1] = experiment: […] anticancer activity against B6D2F-1 mice bearing P388 leukemia measured by the average weight change(g) after day 7 at an intravenous dose of 10(mg/kg).; type: functional
Method in brief: (§1)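 Male B6D2F1 mice (8 weeks old, 20–25 g) were implanted iv on day 0 with P388/0 ascites cells (0.2 mL; ascites:saline 1.10), which grew in the liver. Drug was given iv via the tail vein, Q2Dx5, on days 1, 3, 5, 7 and 9. Groups had 4–5 mice. Day 1 value is mean body weight; later days are weight change.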

Mus musculus [2] = experiment: […] anticancer activity against B6D2F-1 mice bearing P388 leukemia measured by the Average tumor vol after day 10 at an intravenous dose of 7(mg/kg).; type: functional
Mus musculus [3] = experiment: […] anticancer activity against B6D2F-1 mice bearing P388 leukemia measured by the Average tumor vol after day 10 at an intravenous dose of 3(mg/kg).; type: functional
Mus musculus [4] = experiment: […] anticancer activity against B6D2F-1 mice bearing Sarcoma 180 measured by the average weight change(g) after day 7 at an intraperitoneal dose of 7(mg/kg).; type: functional
Method in brief: (§2)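 Male B6D2F1 mice (8 weeks old, 20–25 g) were inoculated sc with 3×10^6 Sarcoma 180 cells on day 0. Dosing was ip, QDx5, starting on day 1. Groups were 4 control mice and 2 mice per dose. Average body weight change (g) and treated/control tumor volume were evaluated on days 7, 10 and 14.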

Mus musculus [5] = experiment: […] anticancer activity against B6D2F-1 mice bearing Sarcoma 180 measured by the average weight change(g) after day 14 at an intraperitoneal dose of 5(mg/kg).
Mus musculus [6] = experiment: […] anticancer activity against B6D2F-1 mice bearing P388 leukemia measured by the Average survival time(day+/-SD) at an intravenous dose of 15(mg/kg).; type: functional
Method in brief: (§3)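 Male B6D2F1 mice, 8 weeks old, 20–25 g. P388/0 ascites cells (0.2 mL, ascites:saline 1.10) were implanted iv on day 0, and the tumor grew in the liver. Drug was given iv by tail vein on days 1, 3, 5, 7 and 9 (Q2Dx5), with 4–5 mice per group. Survival time was scored as 8 a.m. (0.0), 1 p.m. (0.25) or 5 p.m. (0.5) deaths. %ILS was averaged against untreated controls, and toxic deaths were counted.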

Mus musculus [7] = experiment: […] anticancer activity against B6D2F-1 mice bearing Sarcoma 180 measured by the Average tumor vol after day 14 at an intravenous dose of 5(mg/kg).
Mus musculus [8] = experiment: […] anticancer activity against B6D2F-1 mice bearing Lewis Lung Carcinoma measured by the average weight change(g) after day 14 at an intraperitoneal dose of 3(mg/kg).; type: functional
Method in brief: (§4)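 Male B6D2F1 mice (8 weeks old, 20–25 g) received 4×10^6 Lewis lung carcinoma cells sc on day -2. Dosing was ip, QDx5, starting on day 1. Groups were 4 control mice and 3 mice per dose. Tumor size and average body-weight change were evaluated on days 7, 10 and 14. Tumor volume is expressed as the treated/control ratio.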

Mus musculus [9] = experiment: […] anticancer activity against B6D2F-1 mice bearing P388 leukemia measured by the average weight change(g) after day 11 at an intravenous dose of 10(mg/kg).; type: functional; method in brief: as §1
Mus musculus [10] = experiment: […] anticancer activity against B6D2F-1 mice bearing Sarcoma 180 measured by the average weight change(g) after day 14 at an intraperitoneal dose of 3(mg/kg).
Mus musculus [11] = experiment: […] anticancer activity against B6D2F-1 mice bearing P388 leukemia measured by the average survival time(day+/-SD) at an intravenous dose of 10(mg/kg)..; type: functional; method in brief: as §3
Mus musculus [12] = experiment: […] anticancer activity against B6D2F-1 mice bearing P388 leukemia measured by the average body weight(g) after day 1 at an intravenous dose of 15(mg/kg).
Mus musculus [13] = experiment: […] anticancer activity against B6D2F-1 mice bearing Sarcoma 180 measured by the average weight change(g) after day 7 at an intraperitoneal dose of 5(mg/kg).; type: functional; method in brief: as §2
Mus musculus [14] = experiment: […] anticancer activity against B6D2F-1 mice bearing P388 leukemia measured by the average weight change(g) after day 9 at an intravenous dose of 15(mg/kg).; type: functional
Method in brief: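 Male B6D2F1 mice (8 weeks old, 20–25 g) were implanted iv on day 0 with P388/0 ascites cells (0.2 mL; ascites:saline = 1.10). Tumor grew in the liver. Drug was given iv via the tail vein, Q2Dx5, on days 1, 3, 5, 7 and 9. Body weight was recorded on days 1, 7, 9 and 11 and reported as the average change (g).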

Mus musculus [15] = experiment: […] anticancer activity against B6D2F-1 mice bearing Sarcoma 180 measured by the Average tumor vol after day 7 at an intravenous dose of 7(mg/kg).
Mus musculus [16] = experiment: […] anticancer activity against B6D2F-1 mice bearing Sarcoma 180 measured by the Average tumor vol after day 7 at an intravenous dose of 3(mg/kg).
Mus musculus [17] = experiment: […] anticancer activity against B6D2F-1 mice bearing Lewis Lung Carcinoma measured by the Average tumor vol after day 14 at an intraperitoneal dose of 6(mg/kg).; type: functional; method in brief: as §4
Mus musculus [18] = experiment: […] anticancer activity against B6D2F-1 mice bearing Lewis Lung Carcinoma measured by the average weight change(g) after day 10 at an intraperitoneal dose of 3(mg/kg).; type: functional; method in brief: as §4
Mus musculus [19] = experiment: […] anticancer activity against B6D2F-1 mice bearing Sarcoma 180 measured by the Average tumor vol after day 7 at an intravenous dose of 5(mg/kg).
Mus musculus [20] = experiment: […] anticancer activity against B6D2F-1 mice bearing Sarcoma 180 measured by the average weight change(g) after day 7 at an intraperitoneal dose of 3(mg/kg).; type: functional; method in brief: as §2
Mus musculus [21] = experiment: […] anticancer activity against B6D2F-1 mice bearing P388 leukemia measured by the increase in lifespan(%) at an intravenous dose of 15(mg/kg).; type: functional; method in brief: as §3
Mus musculus [22] = experiment: […] anticancer activity against 5 B6D2F-1 mice bearing P388 leukemia measured by the toxicity death at an intravenous dose of 10(mg/kg)..; type: organism-based; details: in vivo; method in brief: as §3
Mus musculus [23] = experiment: […] anticancer activity against B6D2F-1 mice bearing P388 leukemia measured by the Average tumor vol after day 11 at an intravenous dose of 7(mg/kg).; type: functional
Mus musculus [24] = experiment: […] anticancer activity against B6D2F-1 mice bearing P388 leukemia measured by the average weight change(g) after day 7 at an intravenous dose of 15(mg/kg).; type: functional; method in brief: as §1
Mus musculus [25] = experiment: […] anticancer activity against B6D2F-1 mice bearing Lewis Lung Carcinoma measured by the average weight change(g) after day 10 at an intraperitoneal dose of 6(mg/kg).; type: functional; method in brief: as §4
Mus musculus [26] = experiment: […] anticancer activity against B6D2F-1 mice bearing Sarcoma 180 measured by the average weight change(g) after day 10 at an intraperitoneal dose of 3(mg/kg).; type: functional; method in brief: as §2
Mus musculus [27] = experiment: […] anticancer activity against B6D2F-1 mice bearing Sarcoma 180 measured by the average weight change(g) after day 14 at an intraperitoneal dose of 7(mg/kg).; type: functional; method in brief: as §2

SMILES: CCOC(=O)Nc1cc(CO)cc(Nc2c3ccccc3nc3ccccc23)c1
- Average weight change (Mus musculus [1]): -0.2 g
- Average tumor volume (Mus musculus [2]): <0.01
- Average tumor volume (Mus musculus [3]): 1.21
- Average weight change (Mus musculus [4]): -3.4 g
- Average weight change (Mus musculus [5]): 1.2 g
- Average survival (Mus musculus [6]): 13.2 days
- Average tumor volume (Mus musculus [7]): 0.8
- Average weight change (Mus musculus [8]): -0.8 g
- Average weight change (Mus musculus [9]): -0.1 g
- Average weight change (Mus musculus [10]): -0.8 g
- Average survival (Mus musculus [11]): 18.4 days
- Body weight (Mus musculus [12]): 23 g
- Average weight change (Mus musculus [13]): -2.6 g
- Average weight change (Mus musculus [14]): -2 g
- Average tumor volume (Mus musculus [15]): 0.22
- Average tumor volume (Mus musculus [16]): 1.24
- Average tumor volume (Mus musculus [17]): 0.52
- Average weight change (Mus musculus [18]): -1.3 g
- Average tumor volume (Mus musculus [19]): 0.06
- Average weight change (Mus musculus [20]): -2 g
- Increase in life-span (Mus musculus [21]): 106%
- Toxicity related death (Mus musculus [22]): 0
- Average tumor volume (Mus musculus [23]): <0.01
- Average weight change (Mus musculus [24]): -1.6 g
- Average weight change (Mus musculus [25]): -2.6 g
- Average weight change (Mus musculus [26]): -0.7 g
- Average weight change (Mus musculus [27]): -0.4 g
